One data set relates to 786-0. Description: Growth inhibition of human 786-0 cells after 48 hrs by sulforhodamine B assay. The class given is functional. An outline of the steps:
(§1)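 Cells in 96-well plates were exposed for 48 h at 37 °C in 5% CO2 to compounds at 0.25, 2.5, 25 and […] in DMSO/RPMI. Doxorubicin was the positive control at […]. Cells were then fixed with 50% trichloroacetic acid and stained with sulforhodamine B, with protein read at 540 nm. TGI (the concentration where T = T0) was taken by non-linear regression of each cell line's concentration-response curve.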
A general note: In SRB staining, fixed cells bind dye roughly in proportion to their protein.

A further data set relates to HT-29. The experiment in a line: Growth inhibition of human HT-29 cells after 48 hrs by sulforhodamine B assay. The class given is functional. Summed up:
as §1

In the next data set the test system is MCF7. Description: Growth inhibition of human MCF7 cells after 48 hrs by sulforhodamine B assay. The class given is functional. Summed up:
as §1

The subject of the next data set is NCI-H460. Description: Growth inhibition of human NCI-H460 cells after 48 hrs by sulforhodamine B assay. The format is functional. Summed up:
as §1

A short description of data set [1]: Growth inhibition of human NCI/ADR cells after 48 hrs by sulforhodamine B assay. The format is functional. Summed up: as §1
Another data set relates to U-251. The experiment in a line: Growth inhibition of human U251 cells after 48 hrs by sulforhodamine B assay. The format is functional. An outline of the steps: as §1
The nature of data set [2]: Growth inhibition of human HaCaT cells after 48 hrs by sulforhodamine B assay. The format is cell-based. Summed up:
as §1

The subject of a further data set is OVCAR-3. Description: Growth inhibition of human OVCAR3 cells after 48 hrs by sulforhodamine B assay. The format is functional. Summed up:
as §1

Molecules are shown by their SMILES.

These results are taken from ChEMBL document CHEMBL2034868, “Synthesis of methoxylated goniothalamin, aza-goniothalamin and γ-pyrones and their in vitro evaluation against human cancer cells” (Bioorg Med Chem, 2012).

Broadly, the TGI is the concentration giving total growth inhibition. The low end stands for greater sensitivity of the cells, the high end for lower sensitivity of the cells. For the compound `COc1cc(/C=C/C2CC=CC(=O)N2)cc(OC)c1OC` (stereo not given), the GI (in the data set on 786-0; in the data set on HT-29; in the data set on MCF7; in the data set with NCI-H460; in data set [1]; with U-251) was over 864.1 µM in each case. In addition, in the data set with OVCAR-3, the GI was over 864.1 µM. In data set [2], this compound showed a TGI at 48 h of over 864 µM.

As to `COc1ccc(/C=C/C2CC=CC(=O)O2)c(OC)c1` (racemic), the GI in the data set on 786-0 amounted to 4.1 µM; with HT-29, 6.6 µM; in the data set on MCF7, 5.4 µM; in the data set with NCI-H460, 6 µM; in data set [1] it was 8.8 µM; in the data set on U-251 it was 4.6 µM. The GI in the data set with OVCAR-3 turned out to be 5.6 µM. The same compound showed a TGI at 48 h in data set [2] of 15.8 µM.

Consider `COc1ccc(C2CC(=O)C=CO2)cc1` (stereo not given), for which the GI worked out at 197 µM in the data set on 786-0; 203.4 µM in the data set with HT-29; 172.9 µM with MCF7; 192.8 µM in the data set with NCI-H460; 419.6 µM in data set [1]; 226.1 µM with U-251. Besides, the GI in the data set on OVCAR-3 stood at 248.6 µM. Further, the TGI at 48 h in data set [2] was determined as 264 µM.

Take `COc1ccc(/C=C/C2CC=CC(=O)N2)cc1` (stereo not given): the GI is over 1090.4 µM with 786-0; over 1090.4 µM with HT-29; over 1090.4 µM in the data set with MCF7; over 1090.4 µM with NCI-H460; 841.7 µM in data set [1]; 981.3 µM with U-251. The compound also yielded a GI with OVCAR-3 of 786.8 µM. For the same compound, the TGI at 48 h in data set [2] was over 1090 µM.

As to `COc1cc(/C=C/C2CC=CC(=O)O2)cc(OC)c1` (racemic), the GI is 10.6 µM in the data set on 786-0; 8.2 µM in the data set on HT-29; 9.5 µM in the data set with MCF7; 9 µM in the data set on NCI-H460; 8.9 µM in data set [1]; 8.1 µM in the data set with U-251. This compound also yielded a GI in the data set on OVCAR-3 of 19.1 µM. Moreover, the concentration for total growth inhibition (TGI) at 48 h in data set [2] turned out to be 8.8 µM.

Consider `COc1ccc(/C=C/C2CC(=O)C=CO2)cc1OC` (stereo not given), for which the GI in the data set on 786-0 amounted to 145.1 µM; in the data set with HT-29 it was 123.2 µM; with MCF7 it was 130.2 µM; in the data set with NCI-H460, 89.6 µM; in data set [1], 145.8 µM; in the data set on U-251, 86.9 µM. This compound also returned a GI in the data set on OVCAR-3 of 74.3 µM. The compound further showed a TGI at 48 h in data set [2] of 134 µM.

With `COc1cc(/C=C/C2CC(=O)C=CO2)cc(OC)c1OC` (stereo not given), the GI amounted to 125 µM in the data set with 786-0; 134.5 µM with HT-29; 149.4 µM in the data set on MCF7; 127.3 µM with NCI-H460; 223.2 µM in data set [1]; 101.8 µM with U-251. This compound gave a GI in the data set on OVCAR-3 of 85.4 µM. In data set [2], the concentration for total growth inhibition (TGI) at 48 h turned out to be 155 µM.

As to `O=C1C=CCC(/C=C/c2ccc(C(F)(F)F)cc2)O1` (racemic), the GI in the data set on 786-0 is 44.5 µM; with HT-29, 36.2 µM; in the data set on MCF7, 51 µM; in the data set on NCI-H460, 476.9 µM; in data set [1], 54.8 µM; in the data set on U-251 it was 36.8 µM. Further, the GI in the data set with OVCAR-3 stood at 167.2 µM. In data set [2], this compound yielded a concentration for total growth inhibition (TGI) at 48 h of 69.7 µM.

As to `COc1ccc(/C=C/c2cc(=O)cco2)cc1OC`, the GI was 635.4 µM in the data set with 786-0; 806.7 µM in the data set with HT-29; 953.6 µM with MCF7; 545.5 µM in the data set with NCI-H460; 407.9 µM in data set [1]; 338.9 µM with U-251. The compound further gave a GI in the data set on OVCAR-3 of 540.2 µM. Net growth in data set [2] stopped (TGI at 48 h) at 690 µM.

`COc1ccc(C2CC(=O)C(I)=CO2)cc1` (stereo not given): the GI in the data set with 786-0 came to 27 µM; with HT-29, 24.4 µM; in the data set with MCF7, 43.2 µM; in the data set with NCI-H460, 74.6 µM; in data set [1], 39.7 µM; in the data set with U-251 it was 24.4 µM. This compound came in with a GI in the data set with OVCAR-3 of 38.2 µM. The compound further came in with a concentration for total growth inhibition (TGI) at 48 h in data set [2] of 53.3 µM.
